Screens (PubChem BioAssay)
RGS4 pot: RGS4 potentiators or activators, primary screen, cell-based, HEK293 M3R inducible RGS4, calcium flux. carbachol calcium flux Fluo4; stronger effect = lower value. B-score at 10 µM. hit rate 0.92% among 310,000;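 active means B-score of the integrated calcium signal more than 4 SD below the library mean, with starting fluorescence not abnormally high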;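 further: negative B-score means reduced calcium response which marks RGS4 activation or potentiation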
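Also added: carbachol at ECmax as muscarinic agonist stimulus; Assay system: HEK293 cells with stable M3R and inducible RGS4; Timing: overnight RGS4 induction, 30 min dye load 37 °C, 20 min compound RT; Measured by: Fluo4-AM (2 µM) calcium-flux fluorescence, kinetic read.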
MrgX1 antagonist: antagonists of human MrgX1 receptor, primary screen, HEK293 cells, Fluo-4 calcium flux | B-score at 10 µM | AID 588676, 2011 | Mas-related G-protein coupled receptor member X1 (Homo sapiens), Q96LB2 | BAM8-22 antagonism; stronger effect = lower value | hit rate 1.3% among 310,000;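 active means calcium-response B-score plate-corrected more than 3 library SD below zero, starting fluorescence within 5 deviations, no agonist response on first addition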;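 further: peak minus trough fluorescence over baseline after final BAM8-22 challenge near maximal dose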
Target sequence (Q96LB2 whole entry, looked up): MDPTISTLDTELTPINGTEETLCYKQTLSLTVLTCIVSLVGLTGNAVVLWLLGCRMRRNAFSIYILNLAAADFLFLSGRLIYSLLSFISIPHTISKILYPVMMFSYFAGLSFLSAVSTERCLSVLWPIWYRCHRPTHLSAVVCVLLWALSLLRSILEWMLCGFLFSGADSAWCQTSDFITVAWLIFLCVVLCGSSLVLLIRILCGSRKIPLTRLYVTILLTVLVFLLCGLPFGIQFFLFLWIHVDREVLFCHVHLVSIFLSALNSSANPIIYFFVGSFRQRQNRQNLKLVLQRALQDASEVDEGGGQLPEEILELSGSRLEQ
RGS4 inh: RGS4 inhibitors, primary screen, cell-based, HEK293 M3R inducible RGS4, calcium flux; Fluo-4 calcium flux; stronger effect = higher value; triggered by carbachol at its EC20; hit rate 0.45% among 310,000; B-score at 10 µM; Regulator of G-protein signaling 4 (Homo sapiens), P49798;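 active means B-score, a plate-corrected calcium signal, over three deviations above library mean, with baseline fluorescence within five deviations of library mean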;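 further: RGS4 expression induced by doxycycline in cells with stable M3 receptor; B-score is computed from the integrated fluorescence ratio over baseline after carbachol; higher B-score means a larger calcium signal and so more RGS4 inhibition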
Target sequence (P49798 whole entry, looked up): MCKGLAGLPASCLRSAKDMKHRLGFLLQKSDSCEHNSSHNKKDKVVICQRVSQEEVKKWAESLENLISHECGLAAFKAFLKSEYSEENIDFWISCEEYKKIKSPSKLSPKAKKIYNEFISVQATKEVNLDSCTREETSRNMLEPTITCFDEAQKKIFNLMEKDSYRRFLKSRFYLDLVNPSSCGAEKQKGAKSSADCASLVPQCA
Cl transport mod: KCC2 cotransporter modulators, thallium flux, primary screen, cell-based, HEK293 KCC2, FluoZin-2 fluorescence, MLSMR | Solute carrier family 12 member 5 (Homo sapiens), Q9H2X9 | KCC2 cells, thallium flux FluoZin-2 fluorescence | B-score of Tl+ flux slope (higher = more flux/activation; lower = inhibition) at 10 µM | hit rate 2.2% among 190,000;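 active means thallium flux slope and its plate-corrected score both differing from the plate sample mean at a set confidence after two filtering rounds, in either direction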;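 further: slope of fluorescence scaled to starting intensity during 10 to 20 s after thallium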
MrgX1 ag: agonists of human MrgX1 receptor, primary screen, HEK293 cells, Fluo-4 calcium flux; Mas-related G-protein coupled receptor member X1 (Homo sapiens), Q96LB2; hit rate 0.44% among 310,000; Fluo-4 calcium fluorescence, agonist mode; stronger effect = higher value; B-score at 10 µM;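 active means calcium response B-score plate-corrected fluorescence ratio at least 3 library SD, with starting fluorescence B-score inside 5 SD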
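System – MrgX1-expressing HEK293 cells · Incubation – cells plated overnight, dye loaded 0.5 h 37 °C, 0.5 h room temperature · Technique – kinetic Fluo-4 NW fluorescence of intracellular calcium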
MrgX1 PAM: positive allosteric modulators of MrgX1, primary screen, HEK293 cells, Fluo-4 calcium flux; AID 588675, 2011; FDSS; stronger effect = higher value; Mas-related G-protein coupled receptor member X1 (Homo sapiens), Q96LB2; B-score at 10 µM; hit rate 0.63% among 310,000;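 active means plate-corrected calcium response at least 3 library SD above typical, normal starting fluorescence, not activating the receptor alone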;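 further: compound read alongside a low EC10 to EC30 dose of BAM8-22 agonist; peak minus trough fluorescence over baseline measured at the second addition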
RGS4 block valid: enhanced carbachol calcium response, M3R/RGS4 cells, RGS4 inhibitor project, cell-based, validation screen, HEK293 M3R/RGS4, calcium flux; carbachol calcium Fluo-4 fluorescence; carbachol added at its EC20; 0 = buffer wells, 100 = carbachol control; AID 492999, 2010; calcium response, % at 10 µM; hit rate 65% among 1,700; shares compounds with RGS4 inh;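 active means duplicate-averaged calcium response above the buffer-only control mean plus 5 SD of those controls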;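 further: integrated fluorescence ratio F max minus min over baseline F0; higher response in RGS4-induced cells means RGS4 inhibition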
RGS4 uninduced: carbachol calcium response in non-induced M3R cells, confirmation, counter-screen for RGS4 inhibitor project, cell-based, HEK293 M3R | shares compounds with RGS4 inh | carbachol calcium Fluo-4; submaximal (EC20) carbachol stimulus; buffer wells 0%, carbachol control wells 100% | activity (percent), % at 10 µM | hit rate 20% among 1,900 | AID 493000, 2010; call rule not given here;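 further: RGS4 induction absent so cells express M3R without RGS4; higher means more calcium signal and flags a non-specific hit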
RGS4 inh ctr2: second counter-screen for RGS4 inhibitors: non-induced cells without carbachol | hit rate 22% among 1,900 | calcium response (agonist-mode artifact), % at 10 µM | shares compounds with RGS4 inh | HEK293 M3R/RGS4 non-induced, Fluo-4 calcium, no carbachol; normalised: buffer wells 0%, carbachol wells 100% | AID 493001;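 active means duplicate-averaged calcium rise in uninduced cells above buffer wells' mean plus 5 SD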
The depositor's hits bear a star. Rows were chosen to be rich in hits. Some 4.7% of all compounds tested hit in one or more screens of this group.

CN(Cc1ccccc1)C(=O)c1cc2ccccc2o1 was read as RGS4 pot inactive, MrgX1 antagonist inactive, RGS4 inh inactive, Cl transport mod -0.92, MrgX1 ag inactive and MrgX1 PAM inactive.
Screening O=C(NNC(=S)Nc1ccc(Cl)cc1Cl)c1ccc(N2CCOCC2)c([N+](=O)[O-])c1 returned RGS4 pot inactive, MrgX1 antagonist inactive, RGS4 inh 5.2*, Cl transport mod -2.3, MrgX1 ag inactive, MrgX1 PAM inactive, RGS4 block valid 9.5%*, RGS4 uninduced 34%* and RGS4 inh ctr2 inactive.
CCCCn1c(/N=C/c2c[nH]c3ccccc23)nc2ccccc21 was read as RGS4 pot inactive, MrgX1 antagonist inactive, RGS4 inh inactive, Cl transport mod -0.082, MrgX1 ag inactive, MrgX1 PAM inactive, RGS4 uninduced inactive and RGS4 inh ctr2 inactive.
Screening CC1=C(C#N)c2nc(N)c(C#N)c(C)c2/C1=C\c1ccc(-c2ccccc2C(=O)O)o1 returned RGS4 pot inactive, RGS4 inh 5.6*, Cl transport mod 0.57, RGS4 block valid 24%*, RGS4 uninduced 32%* and RGS4 inh ctr2 inactive.
Screening CCOc1ccccc1C(=O)N[C@H](C(=O)Nc1ccc(OC)c(S(=O)(=O)N2CCOCC2)c1)C(C)C returned RGS4 pot inactive, MrgX1 antagonist inactive, RGS4 inh inactive, Cl transport mod -0.32, MrgX1 ag inactive and MrgX1 PAM inactive.
`N#Cc1ccccc1Cn1cc(/C=C/[N+](=O)[O-])c2ccccc21` gave RGS4 pot inactive, MrgX1 antagonist inactive, RGS4 inh 36*, Cl transport mod 0.28, MrgX1 ag inactive, MrgX1 PAM inactive, RGS4 block valid 186%*, RGS4 uninduced inactive and RGS4 inh ctr2 52%*.
Screening CCN(CC)S(=O)(=O)c1ccc2[nH]c(=O)cc(C(=O)NCC3CCCO3)c2c1 (configuration not stated) returned RGS4 pot inactive, MrgX1 antagonist inactive, RGS4 inh inactive, MrgX1 ag inactive and MrgX1 PAM inactive.
CC(=O)C1=C(O)C(=O)N(c2cc(C(C)(C)C)on2)C1c1ccc(C(C)C)cc1 (configuration not stated) was read as RGS4 pot inactive, MrgX1 antagonist inactive, RGS4 inh inactive, Cl transport mod -2.9, MrgX1 ag inactive, MrgX1 PAM inactive, RGS4 block valid inactive, RGS4 uninduced inactive and RGS4 inh ctr2 56%*.
Screening CCOC(=O)[C@@H]1[C@H]2COc3ccccc3[C@@H]2N2C(=O)N(c3ccccc3)C(=O)[C@@]12C returned RGS4 pot inactive, MrgX1 antagonist inactive, RGS4 inh inactive, MrgX1 ag inactive, MrgX1 PAM inactive, RGS4 block valid inactive, RGS4 uninduced inactive and RGS4 inh ctr2 inactive.
For Cc1ccc(Nc2ncc3c(n2)CC(C)(C)CC3=O)cc1 the results were RGS4 pot inactive, MrgX1 antagonist inactive, RGS4 inh inactive, Cl transport mod -0.5, MrgX1 ag inactive and MrgX1 PAM inactive.
